ChEMBL document CHEMBL4177720, “Towards smart biocide-free anti-biofilm strategies: Click-based synthesis of cinnamide analogues as anti-biofilm compounds against marine bacteria” (Bioorg Med Chem Lett, 2018)

Columns and labels:
Paracoccus sp. = assay: Anti-biofilm activity against Paracoccus sp. 4M6 assessed as inhibition of bacterial adhesion incubated for 15 hrs at 20 degC by Syto 61 dye based fluorimetric assay; format: functional; conditions: Paracoccus sp. (in: a-proteobacteria), 4M6, 15 h
Method in brief: (§1)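 Cells were grown in VNSS at 20°C to stationary phase, centrifuged, and resuspended in artificial sea water (ASW) to OD600 0.2-0.4. Suspension (100 µL) plus 100 µL diluted compound, in triplicate, with ASW-only adhesion control, was held 15 h at 20°C. After three 36 g/L NaCl washes, adhered cells were stained 10 min at room temperature with 40 µmol/L Syto 61. Fluorescence read at ex 615/em 670 nm; EC50 from dose-response fit.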

[1] = test system: Pseudoalteromonas lipolytica; assay: Anti-biofilm activity against Pseudoalteromonas lipolytica TC8 assessed as inhibition of bacterial adhesion incubated for 15 hrs at 20 degC by Syto 61 dye based fluorimetric assay; format: functional, organism-based; conditions: TC8, 15 h; method in brief: as §1
Pseudoalteromonas ulvae [2] = assay: Anti-biofilm activity against Pseudoalteromonas ulvae TC14 assessed as inhibition of bacterial adhesion incubated for 15 hrs at 20 degC by Syto 61 dye based fluorimetric assay; format: functional, organism-based; conditions: TC14, 15 h; method in brief: as §1
Pseudoalteromonas ulvae [3] = assay: Effect on cell growth of Pseudoalteromonas ulvae TC14 at 100 uM measured every hr during 6 hrs by turbidity (OD600) measurement
Pseudoalteromonas ulvae [4] = assay: Effect on cell viability of Pseudoalteromonas ulvae TC14 at 100 uM measured every hr during 6 hrs by resazurin based assay; format: organism-based
Method in brief: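 Exponential-phase cells (VNSS, 20°C, 120 rpm) were resuspended in VNSS to OD600 0.1. 20 µL inoculated into 180 µL compound in VNSS, triplicate, at 100 µM, with solvent and medium controls. OD600 was read hourly for 6 h. Resazurin (50 µM) was then added, and fluorescence after 2 h gave percent viability versus untreated.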

EC50 (Paracoccus sp.) [µM] | EC50 [1] [µM] | EC50 (Pseudoalteromonas ulvae [2]) [µM] | SMILES | Activity (Pseudoalteromonas ulvae [3]) | Activity (Pseudoalteromonas ulvae [4])
226 | > 300 | 80.6 | COc1cccc(CCNC(=O)c2cn(-c3cccc(OC)c3)nn2)c1 |  | 
214 | 142 | 52.3 | COc1ccc(-n2cc(C(=O)NCCc3cccc(OC)c3)nn2)cc1 | Non-Toxic | 
220 | > 300 | 115 | COc1ccc(-n2cc(C(=O)NCCc3ccc(O)cc3)nn2)cc1 |  | 
154 | > 300 | 73.7 | COc1cccc(-n2cc(C(=O)NCCc3ccc(OC)c(OC)c3)nn2)c1 |  | 
260 | > 300 | 11.3 | COc1ccc(CCNC(=O)c2cn(-c3ccc(OC)cc3)nn2)cc1 | Non-Toxic | Non-Toxic
162 | > 300 | 54.6 | COc1ccc(-n2cc(C(=O)NCCc3ccc(OC)c(OC)c3)nn2)cc1 | Non-Toxic | Non-Toxic
 |  |  | CC1(C)S[C@@H]2[C@H](NC(=O)[C@H](N)c3ccccc3)C(=O)N2[C@H]1C(=O)O [AMPICILLIN] |  | Toxic
> 300 | > 300 | 75.5 | O=C(/C=C/c1ccc(O)cc1)NCCc1ccc(O)cc1 [N-P-COUMAROYL TYRAMINE] |  | 
> 300 | 276 | 204 | COc1cccc(-n2cc(C(=O)NCCc3ccc(O)cc3)nn2)c1 |  | 
216 | > 300 | 11.4 | COc1ccc(CCNC(=O)c2cn(-c3cccc(OC)c3)nn2)cc1 | Non-Toxic | Non-Toxic
